The results in this text go back to ChEMBL document CHEMBL4477203 (J Med Chem, 2016).

Numbered stars: 1 amine (or outer) side, 2 acyl side, 3 side chain; on linkers, the order of the positions; unused ones are H or OH. Bridge positions count the residues as written; N and C are the ends. Square brackets hold non-standard residues; d marks the D form. Peptide text beside a SMILES is read from it. I, II: the chains in the order shown. X2 = NCCCCNC(=O)/N=C(\N)NCCC[C@H](N[*:1])C(=O)[*:2]; Suberoyl = O=C(CCCCCCC(=O)[*:2])[*:1]

In test [1] the target is T1, Neuropeptide Y receptor type 4 (Homo sapiens, UniProt P50391). The test is described as follows: Intrinsic activity at human NPY Y4 receptor expressed in CHO cells co-expressing Gqi5-mtAEQ assessed as induction of calcium mobilization by aequorin luminescence assay relative to pancreatic polypeptide. The test is classed as functional, cell-based. An outline of the steps:
(§1)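 Luminescence was integrated as area under the curve and normalized to the response to 1 µM PP. Data are means ± SEM of at least 3 independent experiments, each run in triplicate.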
A general note: Calcium flux is commonly read through the fluorescence of an indicator in the cells.

For test [2], the target named is T1, Neuropeptide Y receptor type 4. Description: Intrinsic activity at human NPY Y4 receptor expressed in HEK293 cells co-expressing CRE-Luc gene assessed as inhibition of forskolin stimulated luciferase activity after 4.5 hrs by luminescence assay relative to pancreatic polypeptide. The test is classed as functional, cell-based. The gist of the method: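 HEK293 cells stably co-transfected with a CRE-controlled firefly luciferase reporter and hY4R, tested in phenol-red-free DMEM, pH 7.4. […] The maximal inhibition by PP was set to 0% activity (α = 1.0). Data are means ± SEM of at least 3 experiments in triplicate.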

Test [3] addresses T2, Neuropeptide Y receptor type 1 (Homo sapiens) (UniProt P25929).
T2 sequence (whole entry): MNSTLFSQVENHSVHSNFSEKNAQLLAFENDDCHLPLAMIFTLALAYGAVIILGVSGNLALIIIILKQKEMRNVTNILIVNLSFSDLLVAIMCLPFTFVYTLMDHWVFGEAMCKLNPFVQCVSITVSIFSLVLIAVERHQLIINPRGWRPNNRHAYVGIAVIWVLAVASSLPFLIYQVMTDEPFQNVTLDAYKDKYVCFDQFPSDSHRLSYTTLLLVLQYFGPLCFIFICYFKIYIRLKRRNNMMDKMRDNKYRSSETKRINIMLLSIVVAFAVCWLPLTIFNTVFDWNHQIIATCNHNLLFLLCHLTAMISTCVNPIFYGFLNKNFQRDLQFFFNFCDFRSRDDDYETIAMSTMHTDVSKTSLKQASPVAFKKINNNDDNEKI
Description: Antagonist activity at human NPY Y1 receptor expressed in human HEL cells assessed as inhibition of the pNPY-stimulated intracellular [Ca2+] mobilization by Fura-2 based luminescence spectrometry. The test is classed as functional, cell-based. An outline of the steps: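 Functional Y1R assay on HEL cells, which express Y1R endogenously. Intracellular Ca2+ was read with Fura-2 on a luminescence spectrometer. Antagonism is expressed as Kb.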

Test [4] concerns the target T1, Neuropeptide Y receptor type 4. Description: Displacement of [3H]18 from human NPY Y4 receptor expressed in CHO cells co-expressing Gqi5-mtAEQ after 90 mins by liquid scintillation counting. The test is classed as cell-based. On the technique in general: In a radioligand displacement assay an active substance lowers the binding of a labelled ligand.
Test [5] has the same target. Description: Agonist activity at human NPY Y4 receptor expressed in HEK293 cells co-expressing CRE-Luc gene assessed as inhibition of forskolin stimulated luciferase activity after 4.5 hrs by luminescence assay. The class given is functional, cell-based. The gist of the method: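 HEK293 cells stably co-transfected with a CRE-controlled firefly luciferase reporter and hY4R, tested in phenol-red-free DMEM, pH 7.4. The maximal inhibition by PP was set to 0% activity (α = 1.0). Data are means ± SEM of at least 3 experiments in triplicate.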

For test [6] the target is unchanged. The test is described as follows: Displacement of [3H](2R,7R)-10 from human NPY Y4 receptor expressed in CHO cells co-expressing Gqi5-mtAEQ after 90 mins in presence of L-15 medium by liquid scintillation counting. The class given is cell-based.
Test [7] has the same target. The test is described as follows: Binding affinity to human NPY Y4 receptor expressed in CHO cells co-expressing Gqi5-mtAEQ after 90 mins in presence of L-15 medium by liquid scintillation counting. The test is classed as cell-based.
The target is the same in test [8]. Description: Binding affinity to human NPY Y4 receptor expressed in CHO cells co-expressing Gqi5-mtAEQ after 90 mins in presence of sodium-free HEPES buffer by liquid scintillation counting. The test is classed as cell-based.
Test [9] has the same target. Description: Displacement of [3H](2R,7R)-10 from human NPY Y4 receptor expressed in CHO cells co-expressing Gqi5-mtAEQ after 90 mins in presence of sodium-free HEPES buffer by liquid scintillation counting. The class given is cell-based.
Test [10] shares this target. Description: Agonist activity at human NPY Y4 receptor expressed in CHO cells co-expressing Gqi5-mtAEQ assessed as induction of calcium mobilization by aequorin luminescence assay. The class given is functional, cell-based. An outline of the steps: as §1
The target in test [11] is T3, Neuropeptide Y receptor type 5 (Homo sapiens, UniProt Q15761).
T3 sequence (Q15761 whole entry): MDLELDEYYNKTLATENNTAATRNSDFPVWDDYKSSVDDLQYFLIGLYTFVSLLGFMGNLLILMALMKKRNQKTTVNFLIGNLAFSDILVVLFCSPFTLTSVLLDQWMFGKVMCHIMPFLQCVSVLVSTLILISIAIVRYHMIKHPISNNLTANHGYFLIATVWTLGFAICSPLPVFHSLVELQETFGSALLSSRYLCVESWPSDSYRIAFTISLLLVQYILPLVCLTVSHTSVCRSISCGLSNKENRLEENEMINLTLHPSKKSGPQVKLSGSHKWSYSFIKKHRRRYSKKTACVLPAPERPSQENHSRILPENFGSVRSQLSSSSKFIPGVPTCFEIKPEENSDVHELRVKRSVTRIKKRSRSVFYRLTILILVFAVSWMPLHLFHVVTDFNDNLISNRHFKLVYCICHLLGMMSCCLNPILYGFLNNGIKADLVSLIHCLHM
The test is described as follows: Displacement of [3H]propionyl-pNPY from human NPY Y5 receptor expressed in human HEC1b cells after 120 mins by liquid scintillation counting. The class given is cell-based. An outline of the steps:
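Adherent HEC-1B-hY5 cells in buffer II with 1% BSA and 0.1 mg/mL bacitracin at 22 °C. […] Incubation was 120 min, followed by ice-cold washes, lysis and scintillation counting.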

The target in test [12] is T4, Neuropeptide Y receptor type 2 (Homo sapiens, UniProt P49146).
T4 sequence (P49146 whole entry): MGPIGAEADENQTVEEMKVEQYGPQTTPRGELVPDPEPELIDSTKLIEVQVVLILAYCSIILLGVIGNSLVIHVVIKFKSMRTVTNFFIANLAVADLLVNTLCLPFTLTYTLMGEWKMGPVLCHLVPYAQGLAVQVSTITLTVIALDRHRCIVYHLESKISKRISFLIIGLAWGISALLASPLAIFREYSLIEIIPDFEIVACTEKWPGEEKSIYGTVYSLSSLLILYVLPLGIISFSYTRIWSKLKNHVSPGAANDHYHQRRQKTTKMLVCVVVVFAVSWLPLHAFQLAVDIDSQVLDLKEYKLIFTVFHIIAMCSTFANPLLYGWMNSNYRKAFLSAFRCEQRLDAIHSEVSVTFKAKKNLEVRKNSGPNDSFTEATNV
The test is described as follows: Displacement of [3H]propionyl-pNPY from human NPY Y2 receptor expressed in CHO cells co-expressing Gqi5-mtAEQ after 90 mins by liquid scintillation counting. The test is classed as cell-based. The gist of the method: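 Adherent CHO-hY2R-Gqi5-mtAEQ cells in buffer I with 1% BSA and 0.1 mg/mL bacitracin at 22 °C. […] Incubation was 90 min, followed by two ice-cold washes, lysis and scintillation counting.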

Test [13] deals with T5, Neuropeptide Y receptor type 1 (Homo sapiens, UniProt P25929).
T5 sequence (P25929 whole entry): T2 sequence (whole entry)
The test is described as follows: Displacement of [3H]UR-MK136 from human NPY Y1 receptor expressed in human MCF7 cells by liquid scintillation counting. The class given is cell-based.

T1 sequence (P50391 whole entry): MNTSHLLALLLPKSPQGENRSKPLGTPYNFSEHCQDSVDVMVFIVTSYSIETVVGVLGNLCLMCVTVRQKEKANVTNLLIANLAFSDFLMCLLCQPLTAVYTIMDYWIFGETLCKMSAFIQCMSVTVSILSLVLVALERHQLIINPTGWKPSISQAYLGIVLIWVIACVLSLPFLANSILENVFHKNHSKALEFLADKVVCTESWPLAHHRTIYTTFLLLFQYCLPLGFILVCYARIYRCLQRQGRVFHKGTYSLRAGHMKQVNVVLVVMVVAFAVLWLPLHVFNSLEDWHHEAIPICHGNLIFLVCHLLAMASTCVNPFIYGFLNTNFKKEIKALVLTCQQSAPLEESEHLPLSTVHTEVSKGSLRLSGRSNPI

A word on the Kb: it is the equilibrium dissociation constant of an antagonist, usually derived from a functional assay. One may read the Ki as the dissociation constant of the complex between target and ligand, obtained from inhibition or displacement. The term EC50 denotes the concentration that produces a half-maximal response. As for `CC(C)C[C@H](NC(=O)[C@H](CCCNC(=N)N)NC(=O)[C@H](Cc1ccc(O)cc1)NC(=O)[C@H](N)CCCC[C@@H](N)C(=O)N[C@@H](Cc1ccc(O)cc1)C(=O)N[C@@H](CCCNC(=N)N)C(=O)N[C@@H](CC(C)C)C(=O)N[C@@H](CCCNC(=N)N)C(=O)N[C@@H](Cc1ccc(O)cc1)C(N)=O)C(=O)N[C@@H](CCCNC(=N)N)C(=O)N[C@@H](Cc1ccc(O)cc1)C(N)=O`, the Intrinsic activity was found to be 0.75 in test [1] and 1.03 in test [2]. For the same molecule, in test [3], the Kb stood at 9.5 nM. Moreover, the figures for the Ki in test [4] and in test [6] were 0.18 nM and 2 nM, respectively. Besides, the EC50 in test [5] came to 1.6 nM.
Broadly, the Kd is the concentration at which binding is half-saturated. `[3H]CC([3H])C(=O)N[C@@H](CCCC[C@H](N)C(=O)N[C@@H](Cc1ccc(O)cc1)C(=O)N[C@@H](CCCNC(=N)N)C(=O)N[C@@H](CC(C)C)C(=O)N[C@@H](CCCNC(=N)N)C(=O)N[C@@H](Cc1ccc(O)cc1)C(N)=O)C(=O)N[C@@H](Cc1ccc(O)cc1)C(=O)N[C@@H](CCCNC(=N)N)C(=O)N[C@@H](CC(C)C)C(=O)N[C@@H](CCCNC(=N)N)C(=O)N[C@@H](Cc1ccc(O)cc1)C(N)=O` (stereo partly drawn): the figures for the Kd in test [7] and in test [8] were 9.8 nM and 0.67 nM, respectively.
With `CC[C@H](C)[C@H](N)C(=O)N[C@H]1CCC(=O)NC[C@@H](C(=O)N[C@@H](Cc2ccc(O)cc2)C(=O)N[C@@H](CCCN=C(N)N)C(=O)N[C@@H](CC(C)C)C(=O)N[C@@H](CCCN=C(N)N)C(=O)N[C@@H](Cc2ccc(O)cc2)C(N)=O)NC(=O)[C@@H]2CCCN2C(=O)[C@@H](NC(=O)[C@@H](N)[C@@H](C)CC)CCC(=O)NC[C@@H](C(=O)N[C@@H](Cc2ccc(O)cc2)C(=O)N[C@@H](CCCN=C(N)N)C(=O)N[C@@H](CC(C)C)C(=O)N[C@@H](CCCN=C(N)N)C(=O)N[C@@H](Cc2ccc(O)cc2)C(N)=O)NC(=O)[C@@H]2CCCN2C1=O`, the values for the Ki in [9] (cho) and in [4] (cho) were 1.6 nM and 1.3 nM, respectively. For the same molecule, the values for the EC50 in test [10] (cho) and in test [5] (hek293) were 8.5 nM and 5.5 nM, respectively.
Regarding `CC(C)C[C@H](NC(=O)[C@H](CCCNC(=N)N)NC(=O)[C@H](Cc1ccc(O)cc1)NC(=O)CCCCCCC(=O)N[C@@H](Cc1ccc(O)cc1)C(=O)N[C@@H](CCCN/C(N)=N/C(=O)NCCCCN)C(=O)N[C@@H](CC(C)C)C(=O)N[C@@H](CCCNC(=N)N)C(=O)N[C@@H](Cc1ccc(O)cc1)C(N)=O)C(=O)N[C@@H](CCCNC(=N)N)C(=O)N[C@@H](Cc1ccc(O)cc1)C(N)=O` (I: Y[X2]LRY-NH2 / II: YRLRY-NH2; linker I:N-II:N via Suberoyl), the Ki in test [11] worked out at 140 nM; in test [12], 730 nM; in test [9], 1.2 nM; in test [13] it was 410 nM. Moreover, the Intrinsic activity in test [1] came to 0.8; in test [2], 1.06. Moreover, the Kb in test [3] is 25.3 nM. Besides, the EC50 came to 6.4 nM in [10] and 1.7 nM in test [5].
As for `NCCN(CCNC(=O)c1ccc(C(=O)NCCOCCOCCNC(=O)/N=C(/N)NCCC[C@@H](NC(=O)C(c2ccccc2)c2ccccc2)C(=O)NCc2ccc(O)cc2)cc1)CCNC(=O)c1ccc(C(=O)NCCOCCOCCNC(=O)/N=C(/N)NCCC[C@@H](NC(=O)C(c2ccccc2)c2ccccc2)C(=O)NCc2ccc(O)cc2)cc1`, the Ki in test [4] is 630 nM; in test [6], 150 nM.
